Experimental data collected from several papers.
Each line is one published result; the experiments were not run side by side.
Target: Aurora kinase B (AURKB, Homo sapiens, UniProt Q96GD4)

The remaining activity of `Cc1nn(CC(F)(F)F)cc1Nc1ncc(C2CC2)c(NCCCNC(=O)C2CCC2)n1` is reported as 102% (enzyme activity, inhibitor, radiometric; 1 µM).
The inhibition of `CNc1cccc2cc(C(=O)Nc3ccc(C(=O)O)cc3)c(=O)[nH]c12` is reported as -8.1% (enzyme activity, inhibitor; 10 µM).
With `CCN(CC)CCNC(=O)c1c(C)[nH]c(/C=C2\C(=O)Nc3ccc(F)cc32)c1C` the remaining signal was 48.7% (cell-free assay; 0.5 µM).
For `CC/C(=N\NC(=O)NCc1cccc(O)c1)c1ccc(O)c(C)c1O`, the inhibition was 2.9% (enzyme activity, inhibitor; 0.1 µM).
`c1ccc(N2CCN(Cc3nc4ccccc4[nH]3)CC2)nc1` gave a remaining binding of 18% (cell-free assay, competition with immobilised ligand; 1 µM).
With `O=C(NCCCNc1nc(Nc2cccc(NC(=O)N3CCCC3)c2)ncc1C1CC1)C1CCC1` the remaining activity was 11% (enzyme activity, inhibitor, radiometric; 1 µM).
`CN(C)C1CCN(CC#Cc2nn(C3CCCC3)c3nc(NCc4ccccc4)ncc23)C1` (stereo not shown) has an inhibition of 21% (enzyme activity, inhibitor, FRET; 1 µM).
`COc1cc2c(Nc3ccc(Br)cc3F)ncnc2cc1OCC1CCN(C)CC1` has a remaining signal of 95.5% (cell-free assay; 0.5 µM).
The inhibition of `O=C(CSc1nc2nccnc2c(=O)n1CCc1ccccc1)Nc1nccs1` is reported as 6% (enzyme activity, inhibitor; 10 µM).
The remaining binding of `CN(C(=O)c1ccccc1)c1cc(N(C)c2ccc3c(c2)CCc2ccc(C(=O)NCCN4CCOCC4)cc2C3=O)ccc1F` is reported as 100% (cell-free assay, competition with immobilised ligand; 1 µM).
`Brc1cnc(Nc2cccc(CN3CCOCC3)c2)nc1NCCc1c[nH]cn1` has a remaining activity of 1% (enzyme activity, inhibitor, radiometric; 1 µM).
With `Cc1nc(N2CC[C@@H](O)C2)ncc1-c1cc(C(F)(F)F)cc2[nH]ncc12` the remaining binding was 100% (cell-free assay, competition with immobilised ligand; 1 µM).
With `Cc1cc(Nc2cc3ncccc3c(N[C@@H]3C[C@H]4CC[C@@H](C3)N4CCC#N)n2)n[nH]1` the inhibition was 80% (enzyme activity, inhibitor; 1 µM).
The remaining binding of `CC(=O)C1=C(C)N(c2cccc(C(F)(F)F)c2)C(=O)N[C@@H]1c1ccc(C#N)nc1` is reported as 100% (cell-free assay, competition with immobilised ligand; 1 µM).
`O=C(Nc1cccc(Nc2ncc(Br)c(NCCc3cnc[nH]3)n2)c1)N1CCCC1` gave a remaining activity of 2% (enzyme activity, inhibitor, radiometric; 1 µM).
The remaining binding of `Cc1c[nH]c2nccc(Oc3c(F)cc(Nc4cc(Cl)nc(N)n4)cc3F)c12` is reported as 82% (cell-free assay, competition with immobilised ligand; 0.1 µM).
For `N#CCCc1ccc2c(c1)-c1[nH]c3ccc([N+](=O)[O-])cc3c1CC(=O)N2`, the remaining signal was 80% (cell-free assay; 0.5 µM).
For `CCc1ccccc1C(=O)Nc1n[nH]c2c(C)c(F)c(C3C(C#N)=C(C)N(C)C(C)=C3C#N)cc12`, the remaining binding was 88% (cell-free assay, competition with immobilised ligand; 1 µM).
The activity vs control of `Cc1ccc(C(=O)NCc2ccsc2)cc1C#Cc1cn(C(C)C)c2ncnc(N)c12` is reported as 40% (enzyme activity, inhibitor; 1 µM).
